# Assay results as given in PMC4303305 (Biochemistry, 2014).
# Read-outs that look alike come from different tables or passages of the source.
# Experiments:
# [1] = cited from earlier work
# [2] = Stopped-flow kinetics of release of NO from the nitrophorins; format: binding, Rhodnius prolixus
# How it was run: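 Stopped-flow measurement of NO release from NO-bound nitrophorins with native or M0-bearing N-termini. Dissociation Kd obtained at pH 5.0 and 7.5 in dilute solution, 5–10 μM protein in 100 mM sodium phosphate buffer.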
# [3] = Size-exclusion FPLC retention of nitrophorins, mutants and ligand complexes; format: physicochemical, Rhodnius prolixus; conditions: under any conditions / at any pH
# How it was run: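 Analytical run on Superdex75 at 4 °C in 100 mM sodium acetate, NaCl added to 220 mM total ionic strength. Protein at 1 mM was run at pH 5.0, 5.25, 5.5 and 5.75. Separately, protein from 1 to 0.025 mM was run at pH 5.0. Elution position compared with molecular weight standards.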
Substance,"NO Kd (NO dissociation) ([1]; pH 5.0, ref 29)",NO Kd (NO dissociation) ([1]; pH 7.5),factor by which having M0 present increased the Kd for the loss of NO ([2]; pH 5.0),factor by which having M0 present increased the Kd for the loss of NO ([2]; pH 7.5),"NO Kd (NO dissociation) ([1]; column pH 7.5, measured at pH 8.0 rather than pH 7.5 (footnote a))","NO Kd (NO dissociation) ([1]; pH 5.0, ref 17)",dimer formation [3]
"NP2(D1A): D1A mutant of NP2, no M0 present",0.015 ± 0.005 s^–1,0.089 ± 0.002 s^–1,–,–,–,–,–
NP2: nitrophorin 2 of Rhodnius prolixus; in b68 named without construct,–,–,1.6,1.7,–,–,–
(M0)NP2: recombinant NP2 retaining M0 (N-terminus MDCST...),0.049 ± 0.002 s^–1,0.161 ± 0.005 s^–1,–,–,0.12 ± 0.01 ^a s^–1,0.05 ± 0.01 s^–1,do not form dimers
